Assay results from different studies.
CDK7: Cyclin-dependent kinase 7 (CDK7, Homo sapiens, UniProt P50613)
CDK7 with cyclin H: Cyclin-dependent kinase 7, with cyclin H (CDK7, Homo sapiens, UniProt P50613)

SMILES	target	assay	conditions	endpoint	result
CCN1CCN(Cc2ccc(C(=O)Nc3ccc(C)c(Oc4ccc5c(c4)CC(=O)N5)c3)cc2C(F)(F)F)CC1	CDK7	binding, competition with immobilised ligand	1 µM	remaining binding	84%
Cn1cncc1[C@](O)(COc1ccc(C#N)cc1-c1ccc(OC(F)(F)F)cc1)c1ccc(C#N)cc1	CDK7	cell-free assay, competition with immobilised ligand	1 µM	remaining binding	95%
CNC(=O)Oc1ccc2c(c1)[C@]1(C)CCN(C)[C@@H]1N2C	CDK7 with cyclin H	enzyme activity, inhibitor, ADP detection	10 µM	inhibition	-4.5%
Cn1cc(-c2cc(F)cc(N3CCn4c(cc5c4CCCC5)C3=O)c2CO)cc(Nc2ccc(N3CCN(C4COC4)CC3)cn2)c1=O	CDK7 with cyclin H	enzyme activity, inhibitor	0.1 µM	inhibition	4%
Cc1nn(C)cc1-c1nc2c(N3CCN(Cc4ccc(Cl)cc4)CC3)c(Cl)cnc2[nH]1	CDK7	binding, competition with immobilised ligand	1 µM	remaining binding	100%
COc1ncccc1-c1cnn2ccc(N3CCN(C(=O)OC(C)C)CC3)nc12	CDK7	binding, competition with immobilised ligand	1 µM	remaining binding	100%
C[C@]12CC[C@H](O)CC1=CC[C@@H]1[C@@H]2CC[C@]2(C)C(=O)CC[C@@H]12	CDK7 with cyclin H	enzyme activity, inhibitor, ADP detection	10 µM	inhibition	-2%
Cn1cc(-c2cccc(N3CCc4c(sc5c4CC(C)(C)C5)C3=O)c2CO)cc(Nc2ccncn2)c1=O	CDK7 with cyclin H	enzyme activity, inhibitor	1 µM	inhibition	-11%
COc1cc2occc2c2oc(=O)ccc12	CDK7 with cyclin H	enzyme activity, inhibitor, ADP detection	10 µM	inhibition	-29.9%
Nc1ncc(-c2nc(N3CCOCC3)nc(N3CCOCC3)n2)c(C(F)F)n1	CDK7	binding, competition with immobilised ligand	10 µM	remaining binding	56%
